Several values for one entry are separate records, joined by “and”; a condition that tells them apart may be missing. Equal values may be shown once.
Columns and labels:
[1] = tested on: P388; experiment: […] antiproliferative activity against P388 cell line; type: functional; settings: Mus musculus
[2] = tested on: IGROV-1; experiment: […] antiproliferative activity against IGROV1 cell line; type: functional; settings: Homo sapiens
[3] = tested on: P388; experiment: Median survival time of treated animals/median survival time of control animals; type: functional, Mus musculus
[4] = tested on: A549; experiment: Antitumor activity against A549 non small cell carcinoma at dose range of 70-100 mg/kg on day 14, 21, 28; activity expressed as maximum tolerated dose; type: functional, Homo sapiens
Summary of the method: (§1)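 A549 human lung tumour cells were implanted orthotopically, 10⁶ cells through the chest wall into the left pleural space of anaesthetised BALB/C nude mice. Once tumours were established, drug was given iv on days 14, 21 and 28 after tumour cell injection. The endpoint was life span, expressed as T/C (%) = median survival time of treated/control × 100. MTD was the dose causing no toxic death and/or no weight loss >20%.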

[5] = tested on: A-431; experiment: […] antiproliferative activity against A431 cell line; type: functional; settings: Homo sapiens
[6] = tested on: MDA-MB-231; experiment: […] antiproliferative activity against MDA-MB-231 cell line; type: functional; settings: Homo sapiens
[7] = tested on: K562; experiment: […] antiproliferative activity against K-562 cell line; type: functional; settings: Homo sapiens
[8] = tested on: SK-N-MC; experiment: […] antiproliferative activity against SK-N-MC cell line; type: functional; settings: Homo sapiens
[9] = tested on: KB 3-1; experiment: In vitro antiproliferative activity against KB-3-1 cell line; settings: Homo sapiens
[10] = tested on: HT-29; experiment: […] antiproliferative activity against HT-29 cell line; type: functional; settings: Homo sapiens
[11] = organism: Mus musculus; experiment: Compound was evaluated for long-term survivors scored at day 60; 6/42; type: functional
[12] = tested on: A549; experiment: […] antiproliferative activity against A549 cell line; type: functional; settings: Homo sapiens
[13] = Median survival time of treated animals/median survival time of control animals; ranges from 122-131; type: functional; summary of the method: as §1
[14] = tested on: L1210; experiment: Percent of L1210 cells in the G2+M phase of the cell cycle at a compound concentration of 2.5 uM; type: functional, Mus musculus
Summary of the method: (§2)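 L1210 cells (2.5 × 10⁵ cells/mL) were incubated for 21 h with compound at the stated concentration. Flow cytometry was run on 10⁴ cells per sample, and the percentage of cells in G2+M was recorded.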

[15] = tested on: DU-145; experiment: […] antiproliferative activity against DU-145 cell line; type: functional; settings: Homo sapiens
[16] = target: DNA topoisomerase II (Homo sapiens) (UniProt P11388+Q02880); experiment: Inhibition of human DNA Topoisomerase II mediated DNA cleavage through the stabilization of transient DAN/topoisomerase II cleavage complex; type: protein assay
Summary of the method: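 Supercoiled pBS DNA (0.1 μg) preincubated 15 min at 30 °C with drug at 50 μM in 50 mM Tris-HCl pH 7.5, 1 mM ATP, 120 mM KCl, 10 mM MgCl2, 0.5 mM DTT, 0.1 mM EDTA, BSA. Two units human topo II added, 30 min at 30 °C. SDS/proteinase K digestion 30 min at 55 °C. 1% agarose gel with ethidium bromide; linear DNA percentage read, mean of three independent experiments.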

[17] = tested on: NCI-H69; experiment: […] antiproliferative activity against NCI-H69 cell line; type: functional; settings: Homo sapiens
[18] = tested on: P388; experiment: Antitumor activity against P388 leukemia at dose range of 6.25-100 mg/kg on day 1, activity expressed as maximum tolerated dose; type: functional, Mus musculus
[19] = tested on: P388; experiment: Evaluated for long-term survivors scored at day 60; 0/6; type: functional, Mus musculus
[20] = tested on: P388; experiment: Antitumor activity against P388 leukemia at dose range of 12.5-200 mg/kg on day 1, activity expressed as maximum tolerated dose; type: functional, Mus musculus
[21] = tested on: L1210; experiment: Inhibitory concentration required to reduce 50 percent L1210 cell growth; type: functional, cell-based; settings: Mus musculus
Summary of the method: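 L1210 cells were grown in RPMI 1640 with 10% fetal calf serum, 2 mM glutamine, antibiotics and 10 mM HEPES (pH 7.4). Cells were exposed to compound for 48 h. MTT was then added for 4 h at 37 °C, and formazan was dissolved in DMSO and read at 540 nm. IC50 is the concentration reducing OD by 50%, from linear regression on the linear part of the curve. Triplicate.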

[22] = tested on: L1210; experiment: Percent of L1210 cells in the G2+M phase of the cell cycle at a compound concentration of 0.5 uM; type: functional, Mus musculus; summary of the method: as §2
[23] = tested on: L1210; experiment: Percent of L1210 cells in the G2+M phase of the cell cycle at a compound concentration of 0.1 uM; type: functional, Mus musculus; summary of the method: as §2
[24] = tested on: A549; experiment: Antitumor activity against A549 non small cell carcinoma at dose range of 1.56-6.25 mg/kg on day 14, 21, 28; activity expressed as maximum tolerated dose; type: functional, Homo sapiens; summary of the method: as §1
[25] = Median survival time of treated animals/median survival time of control animals; ranges from 126-159; type: functional; summary of the method: as §1
[26] = tested on: P388; experiment: Antitumor activity against P388 leukemia at dose range of 1.56-25 mg/kg on day 1, activity expressed as maximum tolerated dose; type: functional, Mus musculus
[27] = tested on: L1210; experiment: Percent of L1210 cells in the G2+M phase of the cell cycle at a compound concentration of 0.25 uM; type: functional, Mus musculus; summary of the method: as §2
[28] = tested on: L1210; experiment: Percent of L1210 cells in the G2+M phase of the cell cycle at a compound concentration of 5 uM; Toxic at 10 uM; type: functional, Mus musculus; summary of the method: as §2
[29] = tested on: L1210; experiment: Percent of L1210 cells in the G2+M phase of the cell cycle at a compound concentration of 0.2 uM; type: functional, Mus musculus; summary of the method: as §2
[30] = tested on: A549; experiment: Antitumor activity against A549 non small cell carcinoma at dose range of 25-100 mg/kg on day 14, 21, 28; activity expressed as maximum tolerated dose; type: functional, Homo sapiens; summary of the method: as §1
[31] = tested on: L1210; experiment: […] antiproliferative activity against L1210 cell line; type: functional; settings: Mus musculus
[32] = tested on: A549; experiment: Antitumor activity against A549 non small cell carcinoma at dose range of 6.25-25 mg/kg on day 14, 21, 28; activity expressed as maximum tolerated dose; type: functional, Homo sapiens; summary of the method: as §1

SMILES: COc1cc([C@@H]2c3cc4c(cc3[C@@H](O[C@@H]3O[C@@H]5CO[C@@H](C)O[C@H]5[C@H](O)[C@H]3O)[C@H]3COC(=O)[C@H]23)OCO4)cc(OC)c1O [ETOPOSIDE]
- IC50 [1]: 29.8 nM
- IC50 [2]: 984 nM
- T/C [3]: 233%
- MTD [4]: 70
- IC50 [5]: 591 nM
- IC50 [6]: 600 nM
- IC50 [7]: 522 nM
- IC50 [8]: 275 nM
- IC50 [9]: 566 nM
- IC50 [10]: 2370 nM
- LTS [11]: 6
- IC50 [12]: 664 nM
- T/C [13]: 131%
- Effect [14]: 80%
- IC50 [15]: 2370 nM
- Activity [16]: 50
- IC50 [17]: 1190 nM
- MTD [18]: 100

SMILES: COc1cc([C@@H]2c3cc4c(cc3[C@@H](NS(=O)(=O)N3CCCCC3)[C@H]3COC(=O)[C@H]23)OCO4)cc(OC)c1O
- LTS [19]: 0
- MTD [20]: 200
- IC50 [21]: 120 nM
- T/C [3]: 121%
- Effect [22]: 77%
- Activity [16]: 34

SMILES: COc1cc([C@@H]2c3cc4c(cc3[C@@H](NS(=O)(=O)CCCN=[N+]=[N-])[C@H]3COC(=O)[C@H]23)OCO4)cc(OC)c1O
- IC50 [21]: 35 nM
- Activity [16]: 32

SMILES: COc1cc([C@@H]2c3cc4c(cc3[C@@H](NS(=O)(=O)N3CCN(C)CC3)[C@H]3COC(=O)[C@H]23)OCO4)cc(OC)c1O
- LTS [19]: 0
- Effect [23]: 84%
- IC50 [21]: 48 nM
- T/C [3]: 229%
- MTD [24]: 6.25
- T/C [25]: 159%
- MTD [26]: 12.5
- Activity [16]: 45

SMILES: COc1cc([C@@H]2c3cc4c(cc3[C@@H](NS(C)(=O)=O)[C@H]3COC(=O)[C@H]23)OCO4)cc(OC)c1O
- IC50 [21]: 70 nM
- Effect [22]: 77%
- Activity [16]: 50

SMILES: COc1cc([C@@H]2c3cc4c(cc3[C@@H](NS(=O)(=O)CCCCl)[C@H]3COC(=O)[C@H]23)OCO4)cc(OC)c1O
- Effect [27]: 66%
- IC50 [21]: 45 nM
- Activity [16]: 14

SMILES: COc1cc([C@@H]2c3cc4c(cc3[C@@H](NS(=O)(=O)c3c(F)c(F)c(F)c(F)c3F)[C@H]3COC(=O)[C@H]23)OCO4)cc(OC)c1O
- Effect [28]: 52%
- IC50 [21]: 1000 nM
- Activity [16]: 0

SMILES: CCCCS(=O)(=O)N[C@@H]1c2cc3c(cc2[C@@H](c2cc(OC)c(O)c(OC)c2)[C@H]2C(=O)OC[C@@H]21)OCO3
- IC50 [1]: 16.1 nM
- Effect [29]: 75%
- LTS [19]: 0
- IC50 [2]: 61.4 nM
- IC50 [21]: 33 nM
- T/C [3]: 161% and 105%
- IC50 [5]: 142 nM
- IC50 [6]: 69.2 nM
- IC50 [7]: 139 nM
- IC50 [8]: 85.7 nM
- IC50 [10]: 237 nM
- IC50 [12]: 62.6 nM
- MTD [30]: 50
- IC50 [31]: 33.5 nM
- IC50 [15]: 304 nM
- Activity [16]: 10
- IC50 [17]: 316 nM
- MTD [18]: 100

SMILES: COc1cc([C@@H]2c3cc4c(cc3[C@@H](NS(=O)(=O)N(C)C)[C@H]3COC(=O)[C@H]23)OCO4)cc(OC)c1O
- Effect [27]: 66%
- LTS [19]: 0
- MTD [20]: 100
- IC50 [21]: 37 nM
- T/C [3]: 192% and 133%
- MTD [32]: 6.25
- Activity [16]: 44

SMILES: COc1cc([C@@H]2c3cc4c(cc3[C@@H](NS(=O)(=O)N3CCOCC3)[C@H]3COC(=O)[C@H]23)OCO4)cc(OC)c1O
- Effect [27]: 76%
- LTS [19]: 0
- MTD [20]: 200
- IC50 [21]: 100 nM
- T/C [3]: 235% and 155%
- MTD [30]: 50
- Activity [16]: 31

SMILES: COc1cc([C@@H]2c3cc4c(cc3[C@@H](NS(=O)(=O)c3ccc(S(C)(=O)=O)cc3)[C@H]3COC(=O)[C@H]23)OCO4)cc(OC)c1O
- IC50 [21]: 550 nM
- Effect [14]: 75%
- Activity [16]: 10
